Test results as given in ChEMBL document CHEMBL2396655, “Design, synthesis, and biological evaluation of (E)-N-aryl-2-arylethenesulfonamide analogues as potent and orally bioavailable microtubule-targeted anticancer agents” (J Med Chem, 2013).
Converted amounts (≈) assume the structure as drawn. The source made the active and inactive calls. The rule behind the calls is not given here.

What was measured:
K562 = assay: Cytotoxicity against human K562 cells after 96 hrs by trypan blue exclusion assay; assay type: functional, cell-based; settings: for IC50 / GI50: K562, 96 h
Procedure, shortened: (§1)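 Cells were grown in DMEM or RPMI with 10% FBS and plated at 2.5×10⁴ cells/well in 12-well dishes. Compounds were added 24 h later at various concentrations. After 96 h, viable cells were counted by trypan blue exclusion from duplicate wells. Results are the mean of two independent experiments.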

DU-145 = assay: Cytotoxicity against human DU145 cells after 96 hrs by trypan blue exclusion assay; assay type: functional, cell-based; settings: for IC50 / GI50: DU-145, 96 h; procedure, shortened: as §1
[1] = Solubility of the compound in water; assay type: physicochemical
Tubulin (Sus scrofa) = Tubulin (Sus scrofa) (UniProt P02554+P02550); assay: Competitive binding affinity to pig brain tubulin paclitaxel binding site at 0.1 to 100 uM after 1 hr by mass spectrophotometric analysis in presence of paclitaxel and GTP
Procedure, shortened: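 Porcine brain tubulin (1.0 mg/mL) in PIPES 80 mM, MgCl₂ 2 mM, EGTA 0.5 mM, pH 6.9, at 37 °C. […] Competitor was 0.1–100 μM for 1 h. Unbound ligand in the 30 kDa ultrafiltrate was measured by MS. Runs were in triplicate; IC50 came from a Hill fit.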

[2] = Growth inhibition of multidrug-resistant human MES-SA/Dx5 cells; assay type: functional
Bos taurus = species: Bos taurus; assay: Inhibition of bovine brain tubulin assessed as destabilization of microtubule polymerization at 10 uM over 40 mins by spectrophotometric analysis
Procedure, shortened: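 Purified bovine brain tubulin was incubated at 37 °C with 10 μM compound, DMSO or reference agents. Polymerization was followed as rising absorbance at 340 nm over 40 min. Data are representative of three independent experiments.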

HCT-15 = assay: Cytotoxicity against human HCT15 cells after 96 hrs by trypan blue exclusion assay; assay type: functional; settings: HCT-15, 96 h; procedure, shortened: as §1
[3] = Growth inhibition of human MES-SA cells; assay type: functional
BT-20 = assay: Cytotoxicity against human BT20 cells after 96 hrs by trypan blue exclusion assay; assay type: functional; settings: BT-20, 96 h; procedure, shortened: as §1
MES-SA = assay: Resistance factor, ratio of GI50 for multidrug-resistant human MES-SA/Dx5 cells to GI50 for human MES-SA cells; assay type: functional
BT-474 = assay: Cytotoxicity against human BT474 cells after 96 hrs by trypan blue exclusion assay; assay type: functional; settings: BT-474, 96 h; procedure, shortened: as §1
NCI-H417 = assay: Cytotoxicity against human NCI-N417 cells after 96 hrs by trypan blue exclusion assay; assay type: functional; settings: NCI-H417, 96 h
Procedure, shortened: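 Cells grown in DMEM or RPMI with 10% FBS and 1 unit/mL penicillin-streptomycin, seeded in 12-well dishes at 2.5 ×10⁴ cells/mL/well. Compound added 24 h later at various concentrations. Viable cells counted by trypan blue exclusion from duplicate wells after 96 h. Value taken from dose-response curves of two independent experiments.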

LNCaP = assay: Cytotoxicity against human LNCAP cells after 96 hrs by trypan blue exclusion assay; assay type: functional; procedure, shortened: as §1
MIA PaCa-2 = assay: Cytotoxicity against human MIAPaCa2 cells after 96 hrs by trypan blue exclusion assay; assay type: functional; settings: MIA PaCa-2, 96 h; procedure, shortened: as §1
MCF7 = assay: Cytotoxicity against human MCF7 cells after 96 hrs by trypan blue exclusion assay; assay type: functional; settings: MCF7, 96 h; procedure, shortened: as §1
[4] = Cytotoxicity against human U87 cells after 96 hrs by sulforhodamine B assay; assay type: functional, cell-based, U-87MG ATCC; settings: U-87 MG
A-431 = assay: Cytotoxicity against human A431 cells after 96 hrs by trypan blue exclusion assay; assay type: functional; settings: A-431, 96 h; procedure, shortened: as §1
[5] = Cytotoxicity against human H80 cells after 96 hrs by trypan blue exclusion assay; assay type: functional; settings: H80, 96 h; procedure, shortened: as §1
OVCAR-3 = assay: Cytotoxicity against human OVCAR3 cells after 96 hrs by trypan blue exclusion assay; assay type: functional; settings: OVCAR-3, 96 h; procedure, shortened: as §1
[6] = Cytotoxicity against human NAMALWA cells after 96 hrs by trypan blue exclusion assay; assay type: functional; settings: NAMALVA; procedure, shortened: as §1

COc1cc(OC)c(/C=C/S(=O)(=O)Nc2ccc(OC)c(NC(C(=O)O)c3ccc(Cl)cc3)c2)c(OC)c1 (stereo not given)
Activity (K562): Dose-dependent effect
IC50 (K562): 0.015 µM
Activity (DU-145): Dose-dependent effect
IC50 (DU-145): 0.075 µM
solubility [1]: 10000 µg/mL (≈ 17.8 mM)

CC(=O)O[C@@]12CO[C@@H]1C[C@H](O)[C@@]1(C)C(=O)[C@H](O)C3=C(C)[C@@H](OC(=O)[C@H](O)[C@@H](NC(=O)OC(C)(C)C)c4ccccc4)C[C@@](O)([C@@H](OC(=O)c4ccccc4)[C@H]21)C3(C)C
Activity (Tubulin (Sus scrofa)): Active

COc1cc(OC)c(/C=C/S(=O)(=O)Nc2ccc(OC)c(NC(C)(C)C(=O)O)c2)c(OC)c1
GI50 [2]: 0.09 µM
inhibition (Bos taurus): Active
GI50 (HCT-15): 0.2 µM
Activity (K562): Dose-dependent effect
GI50 (K562): 0.01 µM
IC50 (K562): 0.005 µM
GI50 [3]: 0.07 µM
GI50 (BT-20): 0.1 µM
Activity (DU-145): Dose-dependent effect
GI50 (DU-145): 0.15 µM
IC50 (DU-145): 0.07 µM
RatioGI50 (MES-SA): 1.3
GI50 (BT-474): 0.15 µM
GI50 (NCI-H417): 0.03 µM
GI50 (LNCaP): 0.1 µM
GI50 (MIA PaCa-2): 0.08 µM
GI50 (MCF7): 0.08 µM
IC50 [4]: 0.09 µM
GI50 (A-431): 0.15 µM
solubility [1]: 10000 µg/mL (≈ 20.8 mM)

COC(=O)Nc1nc2cc(C(=O)c3cccs3)ccc2[nH]1
inhibition (Bos taurus): Active

COc1ccc(/C=C/S(=O)(=O)Nc2ccc(F)cc2)cc1
Activity (K562): Dose-dependent effect
IC50 (K562): 10 µM
Activity (DU-145): Dose-dependent effect
IC50 (DU-145): 10 µM

COC(=O)C(Nc1cc(NS(=O)(=O)/C=C/c2c(OC)cc(OC)cc2OC)ccc1OC)c1ccc(F)cc1 (stereo not given)
Activity (K562): Dose-dependent effect
IC50 (K562): 2.5 µM
Activity (DU-145): Dose-dependent effect
IC50 (DU-145): 2.5 µM

COc1ccc(NS(=O)(=O)/C=C/c2c(F)c(F)c(F)c(F)c2F)cc1
Activity (K562): Dose-dependent effect
IC50 (K562): 5 µM
Activity (DU-145): Dose-dependent effect
IC50 (DU-145): 10 µM

COc1cc(OC)c(/C=C/S(=O)(=O)Nc2ccc(OC)c(O)c2)c(OC)c1
Activity (K562): Dose-dependent effect
GI50 (K562): 0.015 µM
IC50 (K562): 0.015 µM
GI50 (BT-20): 0.25 µM
Activity (DU-145): Dose-dependent effect
GI50 (DU-145): 0.05 µM
IC50 (DU-145): 0.03 µM
GI50 (NCI-H417): 0.01 µM
GI50 [5]: 0.025 µM
GI50 (OVCAR-3): 0.1 µM
GI50 (LNCaP): 0.05 µM
GI50 [6]: 0.025 µM
IC50 [4]: 0.026 µM
GI50 (A-431): 0.6 µM

COc1ccc(/C=C/S(=O)(=O)Nc2c(F)c(F)c(F)c(F)c2F)cc1N
Activity (K562): Dose-dependent effect
IC50 (K562): 35 µM
Activity (DU-145): Dose-dependent effect
IC50 (DU-145): 35 µM

COc1cc(OC)c(/C=C/S(=O)(=O)Nc2ccc(OC)c(OP(=O)(O)O)c2)c(OC)c1
Activity (K562): Dose-dependent effect
IC50 (K562): 0.0075 µM
Activity (DU-145): Dose-dependent effect
IC50 (DU-145): 0.04 µM

COc1ccc(NS(=O)(=O)/C=C/c2ccc(OC)cc2OC)cc1
Activity (K562): Dose-dependent effect
IC50 (K562): 15 µM
Activity (DU-145): Dose-dependent effect
IC50 (DU-145): 15 µM
